The list is not random: actives were taken first. Their share in the collection is about 4.6%.
TAAR1 ag: agonists of human TAAR1 | 360,000 tested, 0.99% active | CHO RD-HGA16 TAAR1, Fluo-8 calcium fluorescence; vehicle wells 0%, saturating PEA agonist 100% | activation, % at 3 µM | Q96RJ0 | AID 624467;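 active = activation above the mean activation of all test compounds in the run plus 3 SD, cut at about 38% in these data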
Target sequence (Q96RJ0 whole entry, looked up): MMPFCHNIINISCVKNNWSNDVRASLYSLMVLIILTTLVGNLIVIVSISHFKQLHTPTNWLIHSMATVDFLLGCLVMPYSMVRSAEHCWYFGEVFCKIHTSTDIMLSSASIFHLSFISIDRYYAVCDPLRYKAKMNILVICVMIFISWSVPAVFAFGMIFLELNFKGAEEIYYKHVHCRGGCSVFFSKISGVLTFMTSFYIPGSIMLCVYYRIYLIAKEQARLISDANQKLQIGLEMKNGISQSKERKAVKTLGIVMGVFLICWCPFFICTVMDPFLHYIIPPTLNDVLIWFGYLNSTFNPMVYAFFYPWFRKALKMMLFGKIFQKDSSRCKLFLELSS
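System: CHO-derived RD-HGA16 cells with stable Gα16 and human TAAR1 / Times: 17-24 h plating, Fluo-8 75 min 37 °C, 30 min RT / Technique: calcium-sensitive Fluo-8 signal, excitation 470-495, emission 515-575 nm / Measure: % activation relative to PEA EC100 response / Benchmarks: DMSO and PEA EC100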
TAAR1 antag: antagonists of human TAAR1. CHO RD-HGA16 TAAR1, Fluo-8 calcium fluorescence, antagonist. 360,000 tested, 1.5% active. inhibition, % at 3 µM. Q96RJ0;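 active = inhibition above a per-plate cutoff, the mean inhibition of test compounds on that plate plus 3 SD, cut at about 49% in these data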
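Material: RD-HGA16 CHO cells with stable hTAAR1 and Gα16; Dosing: single nominal final test compound concentration of 3 µM; Schedule: seeding 17-24 h prior, 75-min 37 °C, 30-min RT dye loading; Detection: kinetic Fluo-8 calcium fluorescence measurement; Measure: % inhibition from peak post-agonist over basal fluorescence ratio; Benchmarks: vehicle and agonist controls.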
GPR7 antagonist: human neuropeptides B/W receptor 1 antagonism | inhibition, % at 4.4 µM | AID 1861 | GPR7-expressing cells, fluorescence antagonist assay | P48145 | 290,000 tested, 1.1% active; in the data active = inhibition above about 16%, passing the limit was not always enough;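 note: cells stimulated with the agonist NPW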
Target sequence (P48145 whole entry, looked up): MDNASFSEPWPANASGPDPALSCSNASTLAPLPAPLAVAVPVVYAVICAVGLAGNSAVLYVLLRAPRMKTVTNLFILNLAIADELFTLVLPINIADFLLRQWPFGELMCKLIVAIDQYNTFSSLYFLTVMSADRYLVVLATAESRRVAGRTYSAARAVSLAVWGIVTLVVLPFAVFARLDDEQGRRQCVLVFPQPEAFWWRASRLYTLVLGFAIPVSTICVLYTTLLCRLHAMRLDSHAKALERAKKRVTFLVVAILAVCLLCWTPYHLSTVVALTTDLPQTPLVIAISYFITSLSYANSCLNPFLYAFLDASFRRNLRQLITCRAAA
OX1R antag-1: human HCRTR1 antagonism. 330,000 tested, 0.43% active. inhibition, % at 5 µM. CHO/OX1R cells, Fluo-8 calcium fluorescence, orexin A;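 active = inhibition above its plate's threshold, mean inhibition of all tested compounds on the plate plus 3 SD, cut at about 37% in these data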
CHO parental Ca: counter-screen: ATP calcium response change in parental CHO cells | 330,000 tested, 0.63% active | AID 463079 | parental CHO-K1, ATP-induced calcium, Fluo-8 fluorescence | inhibition, % at 5.6 µM;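 active = inhibition above that plate's mean sample inhibition plus 3 SD, cut at about 26% in these data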
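Assay system – parental CHO cells · Reagent – ATP stimulus · Detection – intracellular calcium via Fluo-8 no-wash fluorescent dye · Evaluation – percent inhibition of ATP-evoked calcium rise, normalized to controls · Controls – ATP wells versus no-ATP DMSO wells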
OX1R antag-2: OX1R (human) antagonism; 330,000 tested, 1.8% active; inhibition, % at 6.6 µM; OX1R-expressing cells, FRET antagonist read-out; O43613; in the data active = inhibition mostly above about 38%, no sharp cut-off; inactive = mostly below about 40%
TAAR1 nonsel count: nonselective antagonism, TAAR1 counter-screen; shares compounds with TAAR1 antag; counterscreen cell line, calcium fluorescence, antagonist mode; inhibition, % at 3 µM; 2,400 tested, 77% active; AID 651780; in the data active = inhibition above about 22%;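 note: CHO-Ga16 host cells stimulated with ATP at an EC80 level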
TAAR1 antag conf: confirmation of human TAAR1 antagonists | shares compounds with TAAR1 antag | AID 651785 | 2,400 tested, 40% active | inhibition, % at 3 µM | TAAR1-expressing cells, fluorescence antagonist read-out; in the data active = inhibition above about 49%;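 note: CHO-Ga16 host cells challenged with agonist PEA near its EC80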
Ga16 ag counter: nonselective Ga16 agonist in TAAR1 antagonist counter-screen. AID 651953. Ga16-expressing cells, calcium fluorescence, agonist counterscreen. 2,400 tested, 18% active. activation, % at 3 µM. shares compounds with TAAR1 antag; in the data active = activation above about 12%
TAAR1 ag counter: activates human TAAR1 in antagonist counter-screen; shares compounds with TAAR1 antag; hTAAR1 cell line, fluorescence activation, agonist mode; activation, % at 3 µM; 2,400 tested, 2% active; AID 651955; in the data active = activation above about 37%;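 note: CHO cells stably expressing TAAR1 with calcium dye readout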
Hits are given with their value; 0 = inactive; - = no result given; ! = not confirmed by another sample.

SMILES	TAAR1 ag	TAAR1 antag	GPR7 antagonist	OX1R antag-1	CHO parental Ca	OX1R antag-2	TAAR1 nonsel count	TAAR1 antag conf	Ga16 ag counter	TAAR1 ag counter
O=C(O)CCC(=O)c1ccc(C2CCCCCC2)cc1	0	0	-	-	-	-	-	-	-	-
O=C(COC(=O)c1ccccc1C(F)(F)F)NC(=O)NCc1ccco1	0	0	-	0	0	0	-	-	-	-
CN1CCN(C(=O)C2=NOC3(C2)C(=O)Nc2ccccc23)CC1 (stereo not drawn)	0	0	-	-	-	-	-	-	-	-
O=[N+]([O-])c1cccnc1SCc1c(F)cccc1Cl	0	52	0	0	0	0	0	0	0	0
COc1ccc(CNC(=O)COc2cc3c(c4oc(=O)cc(C)c24)CCC(C)(C)O3)cc1OC	0	62	0	0	0	42	23	0	0	0
C=CC[C@@H](CC(=O)N(CCO)Cc1ccccc1)C(=O)N[C@H](COC(=O)[C@@H](CC=C)Cc1ccc(F)cc1)Cc1ccccc1	0	75	-	0	0	0	27	0	0	0
Cc1cc(C)n2nc(C(=O)OCC(=O)c3ccc(F)cc3)nc2n1	0	0	-	0	0	0	-	-	-	-
N#Cc1ccccc1S(=O)(=O)N1CCN(C(=O)CCNS(=O)(=O)c2ccc(Cl)cc2)CC1	0	0	-	-	-	-	-	-	-	-
C[C@H]1CN([C@@H](C)CO)C(=O)CCCn2nncc2CO[C@@H]1CN(C)C(=O)NC1CCCCC1	0	0	-	-	-	-	-	-	-	-
Cc1cc(C)nc(/N=C(\N)Nc2ccc(S(=O)(=O)O)cc2)n1	0	0	0	-	-	-	-	-	-	-
COC(=O)c1cc2c(c3c4cc(F)ccc4n(S(=O)(=O)c4ccccc4)c13)C(=O)N(Cc1ccco1)C2	0	0	-	-	-	-	-	-	-	-
CN(C(=O)c1cnc(N2CCN(c3ncccn3)CC2)c2ccccc12)c1ccc(Cl)cc1	0	51	0	0	0	0	0	0	0	0
Cc1coc2c(C)c3oc(=O)c(CC(=O)N[C@@H](CC(C)C)C(=O)O)c(C)c3cc12	0	0	0	0	0	0	-	-	-	-
COC(=O)c1ccccc1-c1ccc(/C=N/Nc2nc(N3CCCC3)nc(N3CCCC3)n2)o1	0	69	0	0	0	0	0	0	0	0
COc1ccc(CN2CCNC(=O)C2CC(=O)N2CCc3ccccc3C2)c(OC)c1 (stereo not drawn)	0	0	0	0	0	0	-	-	-	-
O=C1CCCC2=C1CC(C(=O)OCc1ccccc1)C(=O)N2Cc1ccccc1 (stereo not drawn)	0	0	-	-	-	-	-	-	-	-
C=C(C)COc1ccc(-c2n[nH]c(C)c2-c2ccc(OC)cc2)c(O)c1	0	62	0	0	0	0	0	0	0	0
CC(C)[C@H](NC(=O)c1ccccc1)C(=O)OCC(=O)/C=C1/N(C)c2ccccc2C1(C)C	0	71	0	0	0	0	41	55	0	0
Cc1ccccc1S(=O)(=O)N(C)C[C@@H]1OCc2cn(nn2)CCCC(=O)N([C@@H](C)CO)C[C@H]1C	0	0	-	-	-	-	-	-	-	-
O=C(NCC1CCCO1)c1ccc(NS(=O)(=O)c2cccc([N+](=O)[O-])c2)cc1 (stereo not drawn)	0	0	0	0	0	0	-	-	-	-
COCc1cc(N2CCN(C(=O)OC(C)(C)C)C[C@H]2C)ccc1N1CCS(=O)(=O)CC1	0	0	-	-	-	-	-	-	-	-
O=C(Nc1nc(-c2nc3ccccc3s2)cs1)c1ccc(S(=O)(=O)N2CCOCC2)cc1	0	69	0	0	32	67	52	70	22	0
CCOc1ccc(C(C(=O)NCC2CCCO2)N(Cc2ccccc2)C(=O)c2snc(C(N)=O)c2N)cc1 (stereo not drawn)	0	57	0	0	0	0	35	57	12	0
CC[C@]12c3[nH]c4cc(CCC(=O)N(C)C)ccc4c3CCN1C(=O)[C@@H](CC(=O)NCCCn1ccnc1)C[C@@H]2C(=O)N1CCN(C(=O)c2ccco2)CC1	0	0	-	0	0	0	-	-	-	-
O=C(CSc1n[nH]c(=O)n1C1CC1)Nc1cc(Cl)ccc1Oc1ccccc1	0	79.0	0	0	32.7	0	46.6	65.7	13.8	0
SMILES	TAAR1 ag	TAAR1 antag	GPR7 antagonist	OX1R antag-1	CHO parental Ca	OX1R antag-2	TAAR1 nonsel count	TAAR1 antag conf	Ga16 ag counter	TAAR1 ag counter
CCN(CC(=O)Nc1c(F)cccc1F)C(=O)c1cc(-c2cccs2)nn1-c1ccccc1	0	72	-	0	0	0	27	0	0	0
COc1cc(-n2c(C)cc(O)cc2=O)ccc1Cl	0	0	-	-	-	-	-	-	-	-
CCc1cccc2c(C(=O)COC(=O)c3nn(C)c(=O)c4ccccc34)c[nH]c12	0	58	0	0	0	0	37	0	14	0
c1ccc(Oc2ccc(-n3cnnn3)cc2)cc1	0	105	0	0	0	0	0	0	0	0
CCOC(=O)/C(C#N)=C(C)/C=C1\Sc2ccccc2N1CC	0	56.3	0	0	0	0	22.1	0	17.7	0
CSc1ccc(CCNC(=O)c2ccc(CS(=O)Cc3ccc(Cl)cc3)o2)cc1 (stereo not drawn)	0	53	0	0	0	0	32	0	0	0
CCCCNc1c(-c2cccc(SC(C)CC)c2)nc2ccc(Cl)cn12 (stereo not drawn)	0	57!	-	0	0	0	0	0	0	0
Cc1ccc(S(=O)(=O)N(C)c2ccc(C(=O)NCCc3ccccc3)cc2)cc1	0	0	0	0	0	0	-	-	-	-
COC(=O)C(CCCCN1C(=O)C2C3C=CC(C3)C2C1=O)N1C(=O)C2C3C=CC(C3)C2C1=O (stereo not drawn)	0	0	0	0	0	0	-	-	-	-
CCOC(=O)c1ccc(NC(=O)CN(C)S(=O)(=O)c2ccc(Br)s2)cc1	0	85	0	0	0	0	38	0	0	0
CCOC(=O)c1cc(-c2ccccc2)n(CC2CC(c3ccc(OC)cc3)=NO2)n1 (stereo not drawn)	0	75	0	0	0	0	30	51	0	0
CSCCC(NS(=O)(=O)c1ccc2c(c1)OCCO2)C(=O)N(C)Cc1ccc(F)cc1 (stereo not drawn)	0	76	-	0	0	0	31	63	13	0
CCN(CC(=O)Nc1ccccc1OC)C(=O)c1cc(-c2ccccc2)nn1-c1ccccc1	0	61	-	0	0	0	0	0	0	0
c1ccc(-c2nc(SCc3nc4ccccc4[nH]3)c3oc4ccccc4c3n2)cc1	0	54	-	0	0	0	0	0	0	0
CCOc1ccc2nc(NC(=O)CN3CCC(n4nnc5cc(F)ccc54)CC3)sc2c1	0	68	0	0	0	0	23	0	0	0
CCCCNC(=O)C[C@H]1C[C@@]2(C(=O)OC)C(=C[C@H](C(C)C)O[C@@H]2C2CC2)N(Cc2ccccc2)C1=O	0	0	-	-	-	-	-	-	-	-

Screening results (PubChem BioAssay)
